How the values were obtained:
MCF7 [1] = test: Cytotoxicity against human MCF7 cells assessed as surviving fraction at 100 uM after 48 hrs by sulforhodamine B assay; assay type: functional
How it was run: (§1)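 SRB assay on MCF7 breast cancer cells plated at 10^4 cells/well for 24 h before treatment. Compounds were dissolved in DMSO, diluted with saline and tested at 10, 25, 50 and 100 in triplicate wells for 48 h at 37 °C under 5% CO₂. Cells were fixed and stained 30 min with 0.4% SRB in 1% acetic acid, washed four times with acetic acid, and the dye was recovered in Tris-EDTA and read on an ELISA reader. IC50 was taken from the survival curve.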

MCF7 [2] = test: Cytotoxicity against 8 Gy irradiated human MCF7 cells after 1 hr by clonogenic assay; assay type: functional, cell-based; conditions: MCF7, light or radiation study
How it was run: (§2)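 MCF7 cells were treated with compound at 10, 25, 50 or 100 combined with one 8 Gy dose of ¹³⁷Cs gamma radiation at 1 Gy/min. Surviving fraction was measured 1 h after irradiation and given as mean ± SE relative to control, analysed by one-way ANOVA. IC50 was derived by nonlinear regression curve fitting.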

MCF7 [3] = test: Cytotoxicity against 8 Gy irradiated human MCF7 cells assessed as surviving fraction at 50 uM after 1 hr by clonogenic assay (reference value: 0.927 +/- 0.02); assay type: functional; how it was run: as §2
MCF7 [4] = test: Cytotoxicity against 8 Gy irradiated human MCF7 cells assessed as surviving fraction at 25 uM after 1 hr by clonogenic assay (reference value: 0.927 +/- 0.02); assay type: functional; how it was run: as §2
MCF7 [5] = test: Cytotoxicity against human MCF7 cells assessed as surviving fraction at 50 uM after 48 hrs by sulforhodamine B assay; assay type: functional; parameters: unit not given here; how it was run: as §1
MCF7 [6] = test: Cytotoxicity against 8 Gy irradiated human MCF7 cells assessed as surviving fraction at 10 uM after 1 hr by clonogenic assay (reference value: 0.927 +/- 0.02); assay type: functional; how it was run: as §2
MCF7 [7] = test: Cytotoxicity against human MCF7 cells after 48 hrs by sulforhodamine B assay; assay type: functional, cell-based; conditions: MCF7, 48 h; how it was run: as §1
MCF7 [8] = test: Cytotoxicity against human MCF7 cells assessed as surviving fraction at 25 uM after 48 hrs by sulforhodamine B assay; assay type: functional; how it was run: as §1
MCF7 [9] = test: Cytotoxicity against 8 Gy irradiated human MCF7 cells assessed as surviving fraction at 100 uM after 1 hr by clonogenic assay (reference value: 0.927 +/- 0.02); assay type: functional; how it was run: as §2
MCF7 [10] = test: Cytotoxicity against human MCF7 cells assessed as surviving fraction at 10 uM after 48 hrs by sulforhodamine B assay; assay type: functional; how it was run: as §1
MCF7 [11] = test: Ratio of doxorubicin IC50 to compound IC50 for human MCF7 cells; assay type: functional

Row | SMILES | Activity (MCF7 [1]) [%] | IC50 (MCF7 [2]) [µM] | Activity (MCF7 [3]) [fraction] | Activity (MCF7 [4]) | Activity (MCF7 [5]) | Activity (MCF7 [6]) | IC50 (MCF7 [7]) [µM] | Activity (MCF7 [8]) [%] | Activity (MCF7 [9]) | Activity (MCF7 [10]) [fraction] | Ratio IC50 (MCF7 [11])
1 | COc1ccc(C2C(C#N)=C(N)Oc3nc(Nc4ccc(S(N)(=O)=O)cc4)sc32)cc1 (stereo not drawn) | 35 | 14.8 | 0.171 | 0.346 fraction (of 1) | 0.331 | 0.618 fraction (unitless) | 27.5 | 55 | 0.201 fraction (of control) | 0.81 | 
2 | COc1ccc(C2C(C#N)=C(/N=C/c3ccccc3)Oc3nc(Nc4ccc(S(N)(=O)=O)cc4)sc32)cc1 (stereo not drawn) | 27.1 |  |  |  | 0.307 |  | 33.5 | 66.8 |  | 0.825 | 
3 | COc1ccc(C2C(C#N)=C(/N=C/c3ccccc3Cl)Oc3nc(Nc4ccc(S(N)(=O)=O)cc4)sc32)cc1 (stereo not drawn) | 46 | 9.11 | 0.135 | 0.237 fraction (of 1) | 0.36 | 0.453 fraction (unitless) | 10.2 | 32.3 | 0.119 fraction (of control) | 0.541 | 3.1
4 | COc1ccc(C2C(C#N)=C(/N=C/c3ccc(Cl)cc3)Oc3nc(Nc4ccc(S(N)(=O)=O)cc4)sc32)cc1 (stereo not drawn) | 29 | 8.72 | 0.17 | 0.217 fraction (of 1) | 0.355 | 0.311 fraction (unitless) | 9.55 | 25.1 | 0.201 fraction (of control) | 0.443 | 
5 | COc1ccc(C2C(C#N)=C(/N=C/c3cccc(Br)c3)Oc3nc(Nc4ccc(S(N)(=O)=O)cc4)sc32)cc1 (stereo not drawn) | 30.9 | 8.72 | 0.119 | 0.211 fraction (of 1) | 0.371 | 0.319 fraction (unitless) | 9.39 | 23.3 | 0.235 fraction (of control) | 0.435 | 3.4
6 | COc1ccc(C2C(C#N)=C(/N=C/c3ccc(F)cc3)Oc3nc(Nc4ccc(S(N)(=O)=O)cc4)sc32)cc1 (stereo not drawn) | 44.3 |  |  |  | 0.38 |  | 28.9 | 55.1 |  | 0.845 | 
7 | COc1ccc(C2C(C#N)=C(/N=C/c3ccc(Cl)cc3Cl)Oc3nc(Nc4ccc(S(N)(=O)=O)cc4)sc32)cc1 (stereo not drawn) | 39.1 |  |  |  | 0.377 |  | 23.5 | 50.3 |  | 0.693 | 
8 | COc1ccc(C2C(C#N)=C(/N=C/c3ccc([N+](=O)[O-])cc3)Oc3nc(Nc4ccc(S(N)(=O)=O)cc4)sc32)cc1 (stereo not drawn) | 38.1 | 7.55 | 0.1 | 0.201 fraction (of 1) | 0.313 | 0.403 fraction (unitless) | 9.7 | 32.7 | 0.13 fraction (of control) | 0.48 | 3.3
9 | COc1ccc(C2C(C#N)=C(/N=C/c3ccc(N(C)C)cc3)Oc3nc(Nc4ccc(S(N)(=O)=O)cc4)sc32)cc1 (stereo not drawn) | 37.8 |  |  |  | 0.347 |  | 36.2 | 70.1 |  | 0.792 | 
10 | COc1ccc(C2C(C#N)=C(/N=C/C=C/c3ccccc3)Oc3nc(Nc4ccc(S(N)(=O)=O)cc4)sc32)cc1 (stereo not drawn) | 37 |  |  |  | 0.242 |  | 28.9 | 60.1 |  | 0.828 | 
11 | COc1ccc(C2C(C#N)=C(/N=C/c3ccc(O)cc3)Oc3nc(Nc4ccc(S(N)(=O)=O)cc4)sc32)cc1 (stereo not drawn) | 30.7 |  |  |  | 0.37 |  | 34.5 | 63.8 |  | 0.872 | 
12 | COc1ccc(C2C(C#N)=C(/N=C/c3ccc4c(c3)OCO4)Oc3nc(Nc4ccc(S(N)(=O)=O)cc4)sc32)cc1 (stereo not drawn) | 39.3 |  |  |  | 0.419 |  | 38.2 | 66 |  | 0.814 | 

Source: ChEMBL document CHEMBL2034886, “Anticancer and radiosensitizing evaluation of some new pyranothiazole-Schiff bases bearing the biologically active sulfonamide moiety” (Eur J Med Chem, 2012)
